Wee1 degr inh: human Wee1 degradation inhibition, primary screen; P30291; HeLa Luc-Wee1K328M stability, luciferase luminescence; 100% = proteasome inhibitor MG132 effect; reporter increase, % at 5 µM; actives 1.2% (n = 220,000); AID 1321;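 active means activation above the mean of all tested compounds plus 3 SD, set per screening run, cut at about 8.8% in these data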;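 further: cells exposed to compound for 20 h before luminescence read; 0% = DMSO alone and 100% = MG132 at 30 µM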
14-3-3 Bad PPI: disrupts binding of bovine 14-3-3 zeta to phospho-Bad peptide | TR-FRET 14-3-3zeta/Dy647-pBad peptide displacement, 1 h | inhibition, % at 21.7 µM | P63103 | AID 781 | actives 0.71% (n = 220,000);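 active means inhibition above about 70%, limit read from the data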;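 further: 0% = full 14-3-3 plus peptide FRET controls and 100% = background without 14-3-3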
Mdm2 ligase inh: Mdm2 E3 ligase (human) inhibition; cell-based MDM2 ubiquitination luciferase reporter, 2 h; 0 = plate control, 100 = twice control, blank-subtracted; signal enhancement, % at 5 µM; Q00987; AID 1230; actives 0.11% (n = 210,000);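 active means signal enhancement of 30% or more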;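 further: luminescence tracks abundance of the self-degrading MDM2-luciferase fusion protein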
Target sequence (Q00987 whole entry, looked up, the tested form may be a part): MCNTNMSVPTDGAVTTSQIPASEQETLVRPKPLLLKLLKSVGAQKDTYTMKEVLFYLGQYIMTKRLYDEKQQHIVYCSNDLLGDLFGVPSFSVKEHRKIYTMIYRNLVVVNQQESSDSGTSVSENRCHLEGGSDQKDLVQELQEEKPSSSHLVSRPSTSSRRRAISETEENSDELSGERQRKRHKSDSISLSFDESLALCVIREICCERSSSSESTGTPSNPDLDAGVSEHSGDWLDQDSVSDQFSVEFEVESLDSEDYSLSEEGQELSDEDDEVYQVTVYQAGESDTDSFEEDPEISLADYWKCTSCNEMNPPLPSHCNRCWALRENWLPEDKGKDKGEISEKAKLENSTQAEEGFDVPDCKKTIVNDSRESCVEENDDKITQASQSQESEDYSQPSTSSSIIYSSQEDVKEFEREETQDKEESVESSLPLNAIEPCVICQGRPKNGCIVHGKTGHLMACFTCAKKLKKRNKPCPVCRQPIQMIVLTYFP
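System: stable MDM2–luciferase fusion reporter cells / Input: 2000 cells seeded into each well / Schedule: 4 h settle plus 2 h compound, 37 °C / Compound: single-point 5 µM / Buffer or medium: cells held in DMEM / Benchmarks: control and blank well means / Evaluation: percent signal gain over controls, blank-subtracted / Measured by: luciferase luminescence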
TbHK1 inh: T. brucei hexokinase 1 inhibition | recombinant TbHK1, G6PDH-coupled NADH A340 | inhibition, % at 10 µM | actives 0.11% (n = 220,000) | AID 1430;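 active means inhibition of 50% or more in the single-dose primary screen; inactive means inhibition below 50%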
Hck Nef HTS: blocks Nef-activated human Hck kinase; inhibition, % at 20 µM; P08631; Recombinant Hck-YEEI plus Nef, Z-Lyte FRET kinase assay; actives 0.68% (n = 220,000);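 active means Hck-Nef kinase inhibition above about 50%, limit read from the data; inactive means inhibition below that limit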;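 further: 0% = DMSO with Hck plus Nef and 100% = Hck alone without Nef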
An asterisk follows results filed as active; . = no result given; ! = not active in a repeat; [ ] = another dose, or the depositor's remark. A selection: hits, their analogues and other compounds. The true share with any hit is near 2.7%.

SMILES	Wee1 degr inh	14-3-3 Bad PPI	Mdm2 ligase inh	TbHK1 inh	Hck Nef HTS
Cc1ccc(S(=O)(=O)Cn2nnnc2CN2CCCC3(CCCCC3)C2)cc1	0	-7	-5	6	1
COc1cc([N+](=O)[O-])cc2cc(C(=O)N3CCCC3)c(=O)oc12	0	-5	-25	-12	17
Nc1c(C(=O)N/N=C/c2cccnc2)oc2nc(-c3ccco3)cc(-c3ccco3)c12	3	-2	-10	9	64*
Cc1nn(-c2ccccc2C(=O)O)c(=O)c2ccccc12	0	82*	-2	-3	1
N#CC1=C(SCC(=O)c2ccccc2)NC2=C(C(=O)CCC2)C1c1ccco1 (stereo not given)	9.8*	-2	-3	-2	5
COc1ccc(Cc2nc3ccccc3n2CC(=O)N/N=C/c2ccc(C)cc2O)cc1OC	8	83*	.	-19	-3
Cc1ccc(S(=O)(=O)CCC(=O)Nc2ccc3nc(C)sc3c2)cc1	11*	0	-5	-2	0
N/C(=N\OC(=O)c1cccs1)c1ccc(Cl)cc1	8	7	-10	3	0
CN1CCCN(Cc2ccccc2C(F)(F)F)CC1	0	81*	0	-2	-6
COc1ccc(-n2c(/C=C(\C)O)nc(=O)c3c(C)cc(C)nc32)cc1	0	-5	-35	-41	1
O=C(O)c1ccccc1C(=O)NCCc1c(C(=O)O)[nH]c2ccc(Cl)cc12	3	2	-12	-8	-10
Cn1c(-c2ccc3c(c2)OCO3)cnc1NCc1ccc(Cl)cc1	3	77*	-5	8	-1
Cc1cccc(OCCSc2nc(N)cc(N)n2)c1	4	-2	-6	-1	-37
CC(C)(C)c1ccc(COC(=O)Nc2ccc(F)cc2)cc1	0	-7	-2	2	3
CN(C)c1cc(C(F)(F)F)nc(-c2ccccn2)n1	4	0	31*	-3	1
O=C(N/N=C/c1ccc([N+](=O)[O-])o1)c1cc2c(ccc3ccccc32)o1	3	93*	-6	-13	30
COc1cc(C(=O)N2CCN(Cc3ccccc3C(F)(F)F)CC2)cc(OC)c1OC	0	35	8	-7	0
N#Cc1c(/N=C/c2ccccc2)oc(-c2ccccc2)c1-c1ccccc1	2	-4	-2	-7	9
COC(=O)c1ccc(C)c(NC(=O)c2nn(C)c(=O)c3ccccc23)c1	8.9*	5	-9	-14	6
O=S(=O)(Nc1ccc(S(=O)(=O)Nc2ccccc2)cc1)c1ccccc1	9.2*	3	3	1	1
COc1cc(/C=C(\C#N)c2nnc(N3CCOCC3)n2-c2ccccc2)ccc1O	-2	-6	0	-9	2
Cc1ccn2cc(C(=O)Nc3nnc(C)s3)nc2c1	8.9*	-8	-16	-13	-2
C=CCNCCOCCOc1ccc(C)cc1[N+](=O)[O-]	-2	75*	0	-5	1
Cn1c(-c2ccc(Br)cc2)cnc1NCc1cccnc1	-2	79*	.	5	-2
COc1c(F)c(F)c(C(=O)Nc2ccc(-c3nc4ccccc4[nH]3)cc2)c(F)c1F	10.0*	-10	-12	-15	25
SMILES	Wee1 degr inh	14-3-3 Bad PPI	Mdm2 ligase inh	TbHK1 inh	Hck Nef HTS
CC(C)CC(=O)N1CCN(S(=O)(=O)c2ccc(Cl)cc2)CC1	-4	9	-1	3	18
COc1cc(C)ccc1OCCOCCOc1ccc(C)cc1[N+](=O)[O-]	4	2	.	-10	2
C=CCOc1nc2c(c(=O)n(Cc3ccc(Cl)c(Cl)c3)c(=O)n2C)n1C	-1	.	.	4	11
CC(C)c1c(Cl)c(O)c(-c2ccccc2)c(=O)n1-c1ccc(F)cc1	-2	88*	8	-2	10
CCCCOc1ccc(NC(=O)Nc2nnc(C)s2)cc1	-2	2	-3	4	2
O=C1COc2cccnc2N1	9.4*!	-1	-20	6	3
Cc1cc(C(=O)NCC(=O)OCC(=O)NCCc2ccccc2)ccc1[N+](=O)[O-]	-3	-1	-2	-34	-3
Cc1cccc(NC(=O)COc2ccc(Br)cc2/C=N/O)c1	9.4*	10	-8	25	4
Cc1csc(C2=C(O)CN(c3ccc4c(c3)OCCOCCOCCOCCO4)C2=N)n1	2	-4	2	-4	0
Cc1ccc(O)c(-c2cc(C(=O)Nc3ccc(S(=O)(=O)Nc4nc(C)cc(C)n4)cc3)[nH]n2)c1	1	3	-10	-12	0
